Data: ChEMBL document CHEMBL2321765 (J Med Chem, 2013)
Blank lines part the entries; values can stand above or below the compound they belong to. Activity calls are given as the source filed them. No cut-off for these calls is given here.

Columns and labels:
CYP3A4 [1] = biological target: T1, CYP3A4 (Homo sapiens, UniProt P08684); assay: Time dependent inhibition of CYP3A4 in human liver microsomes using testosterone as substrate at 10 uM preincubated for 30 mins by LC-MS-MS analysis relative to control; assay type: ADME, Microsome; conditions: probe testosterone, read-out: TDI
Summary of the method: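 CYP3A4 metabolism of testosterone was measured after 0 or 30 min preincubation of enzyme with test article at the indicated concentration. Activity lost via preincubation, relative to the zero-minute control with the same inhibitor, was the end point. 6β-OH testosterone was detected by LC-MS/MS with cortisone as internal standard.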

CYP3A4 [2] = biological target: T1, CYP3A4; assay: Inhibition of CYP3A4 in human liver microsomes using testosterone as substrate at 10 uM by LC-MS-MS analysis relative to control; assay type: ADME, Microsome; conditions: probe testosterone
[3] = Half life in dog; assay type: ADME, organism-based, Canis lupus familiaris; conditions: in vivo
[4] = Volume of distribution at steady state in rat; assay type: ADME, organism-based; conditions: in vivo, read-out: Vdss
[5] = biological target: T2, Macrophage-stimulating protein receptor (Homo sapiens, UniProt Q04912); conditions: 1 uM
[6] = biological target: T2, Macrophage-stimulating protein receptor; assay: Inhibition of RON (unknown origin) by TR-FRET assay
Mus musculus [7] = assay: In vivo inhibition of c-MET phosphorylation at tyrosine Y1349 in human GTL16 cells xenografted in po dosed mouse after 8 hrs by Western blotting analysis; assay type: functional, organism-based; conditions: GTL 16, 8 h
[8] = Plasma clearance in dog; assay type: ADME, organism-based, Canis lupus familiaris
Cytochrome P450 2C9 = Cytochrome P450 2C9 (Homo sapiens, UniProt P11712); assay: Inhibition of CYP2C9 (unknown origin); assay type: ADME
[9] = Antitumor activity against human GTL16 cells expressing c-MET xenografted in CD1 nu/nu mouse assessed as tumor growth inhibition at 3 mg/kg, po bid for 21 days relative to control; assay type: functional; conditions: GTL 16, 504 h, read-out: TGI
Summary of the method: (§1)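 Mice carrying GTL-16 tumours received the compound orally; tumour growth was compared with the vehicle-treated group by two-way repeated measures ANOVA.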

[10] = Oral bioavailability in dog; assay type: ADME, organism-based, Canis lupus familiaris; conditions: in vivo
GTL 16 [11] = assay: Antitumor activity against human GTL16 cells expressing c-MET xenografted in CD1 nu/nu mouse assessed as tumor growth inhibition at 100 mg/kg, po qd for 21 days; assay type: functional, organism-based; set-up: dose 100 mg/kg
[12] = Plasma clearance in rat; assay type: ADME, organism-based
[13] = Volume of distribution at steady state in dog; assay type: ADME, organism-based, Canis lupus familiaris; conditions: in vivo, read-out: Vdss
Cytochrome P450 2D6 = Cytochrome P450 2D6 (Homo sapiens, UniProt P10635); assay: Inhibition of CYP2D6 (unknown origin); assay type: ADME
[14] = biological target: Fibroblast growth factor receptor 3 (Homo sapiens) (UniProt P22607); assay: Inhibition of FGFR3 (unknown origin) relative to control; conditions: concentration not given here
Summary of the method: (§2)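 Kinase selectivity was assessed at a 10 μM or 0.1 μM test concentration, as footnoted per entry.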

[15] = Oral bioavailability in rat; assay type: ADME, organism-based; conditions: in vivo
Mus musculus [16] = assay: Toxicity in CD1 nu/nu mouse xenografted with human GLT16 cells assessed as change in body weight relative to control; assay type: organism-based; conditions: in vivo
GTL 16 [17] = assay: Antitumor activity against human GTL16 cells expressing c-MET xenografted in po dosed CD1 nu/nu mouse assessed as tumor growth inhibition administered bid for 21 days; assay type: functional, organism-based; summary of the method: as §1
Mus musculus [18] = assay: In vivo inhibition of c-MET phosphorylation at tyrosine Y1349 in human GTL16 cells xenografted in po dosed mouse after 1 hr by Western blotting analysis; assay type: functional, organism-based; conditions: GTL 16, 1 h
Summary of the method: (§3)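 Mice carrying GTL-16 xenografts received a single oral dose of 10, 30, 100 or 400 mg/kg and were euthanized 1 h after dosing. Phospho-c-Met (Y1349) and total c-Met in the tumours were measured by quantitative Western blotting. Plasma total drug was also measured, and in vivo IC50 was deduced from the relationship between plasma level and tumour pY1349.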

Mus musculus [19] = assay: In vivo inhibition of c-MET phosphorylation at tyrosine Y1349 in human GTL16 cells xenografted in mouse at 100 mg/kg, po after 1 hr by Western blotting analysis; assay type: functional, organism-based; set-up: dose 100 mg/kg; summary of the method: as §3
[20] = Antitumor activity against human GTL16 cells expressing c-MET xenografted in CD1 nu/nu mouse assessed as tumor growth inhibition at 10 mg/kg, po bid for 21 days relative to control; assay type: functional; conditions: GTL 16, 504 h, read-out: TGI; summary of the method: as §1
[21] = Antitumor activity against human GTL16 cells expressing c-MET xenografted in CD1 nu/nu mouse assessed as tumor growth inhibition at 100 mg/kg, po bid for 21 days relative to control; assay type: functional; conditions: GTL 16, 504 h, read-out: TGI; summary of the method: as §1
[22] = biological target: Vascular endothelial growth factor receptor 3 (Homo sapiens) (UniProt P35916); assay: Inhibition of FLT4 (unknown origin) relative to control; conditions: concentration not given here; summary of the method: as §2
[23] = biological target: Hepatocyte growth factor receptor (Homo sapiens) (UniProt P08581); conditions: 1 uM
[24] = Antitumor activity against human GTL16 cells expressing c-MET xenografted in CD1 nu/nu mouse assessed as tumor growth inhibition at 30 mg/kg, po bid for 21 days relative to control; assay type: functional; conditions: GTL 16, 504 h, read-out: TGI; summary of the method: as §1
[25] = biological target: T3, Tyrosine-protein kinase Mer (Homo sapiens) (UniProt Q12866); assay: Inhibition of MER (unknown origin) relative to control; conditions: concentration not given here; summary of the method: as §2
T3 sequence (whole entry): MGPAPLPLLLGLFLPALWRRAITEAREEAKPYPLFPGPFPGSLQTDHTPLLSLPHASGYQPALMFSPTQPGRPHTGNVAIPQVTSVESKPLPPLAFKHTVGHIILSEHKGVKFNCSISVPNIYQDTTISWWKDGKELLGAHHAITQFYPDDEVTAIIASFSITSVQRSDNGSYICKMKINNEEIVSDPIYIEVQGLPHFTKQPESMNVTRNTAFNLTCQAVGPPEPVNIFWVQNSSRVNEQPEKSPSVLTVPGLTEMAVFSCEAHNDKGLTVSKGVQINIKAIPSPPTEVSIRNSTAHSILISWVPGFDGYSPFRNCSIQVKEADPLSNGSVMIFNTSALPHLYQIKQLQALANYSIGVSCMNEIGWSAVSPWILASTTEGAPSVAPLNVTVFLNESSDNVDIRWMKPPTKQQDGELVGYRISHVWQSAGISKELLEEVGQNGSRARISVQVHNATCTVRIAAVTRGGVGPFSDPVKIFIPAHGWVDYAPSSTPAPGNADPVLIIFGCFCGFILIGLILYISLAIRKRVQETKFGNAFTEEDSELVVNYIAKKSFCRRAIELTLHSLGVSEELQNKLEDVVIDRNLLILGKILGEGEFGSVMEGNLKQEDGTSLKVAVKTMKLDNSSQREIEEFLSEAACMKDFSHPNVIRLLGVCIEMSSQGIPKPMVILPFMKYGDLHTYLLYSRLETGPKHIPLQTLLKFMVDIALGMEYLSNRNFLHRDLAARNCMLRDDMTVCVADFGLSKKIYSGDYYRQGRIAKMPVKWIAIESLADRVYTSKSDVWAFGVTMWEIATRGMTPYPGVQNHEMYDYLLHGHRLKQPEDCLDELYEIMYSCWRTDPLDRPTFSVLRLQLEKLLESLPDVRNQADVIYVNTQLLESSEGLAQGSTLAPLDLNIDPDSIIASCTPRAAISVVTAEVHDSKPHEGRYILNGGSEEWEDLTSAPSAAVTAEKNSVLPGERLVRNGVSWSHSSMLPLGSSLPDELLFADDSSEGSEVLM

[26] = Half life in rat; assay type: ADME, organism-based; conditions: in vivo
[27] = biological target: Tyrosine-protein kinase Fes/Fps (Homo sapiens) (UniProt P07332); assay: Inhibition of FES (unknown origin) relative to control; conditions: concentration not given here; summary of the method: as §2
Cytochrome P450 3A4 = Cytochrome P450 3A4 (Homo sapiens, UniProt P08684); assay: Time dependent inhibition of CYP3A4 in human liver microsomes using testosterone as substrate up to 100 uM by LC-MS-MS analysis; assay type: ADME, Microsome
Summary of the method: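 For inactivation kinetics, CYP3A4 testosterone 6β-hydroxylation was quantified by LC-MS/MS as the area ratio of 6β-OH testosterone to the cortisone internal standard. Ki and kinact were obtained by nonlinear regression.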

T1 sequence (P08684 whole entry): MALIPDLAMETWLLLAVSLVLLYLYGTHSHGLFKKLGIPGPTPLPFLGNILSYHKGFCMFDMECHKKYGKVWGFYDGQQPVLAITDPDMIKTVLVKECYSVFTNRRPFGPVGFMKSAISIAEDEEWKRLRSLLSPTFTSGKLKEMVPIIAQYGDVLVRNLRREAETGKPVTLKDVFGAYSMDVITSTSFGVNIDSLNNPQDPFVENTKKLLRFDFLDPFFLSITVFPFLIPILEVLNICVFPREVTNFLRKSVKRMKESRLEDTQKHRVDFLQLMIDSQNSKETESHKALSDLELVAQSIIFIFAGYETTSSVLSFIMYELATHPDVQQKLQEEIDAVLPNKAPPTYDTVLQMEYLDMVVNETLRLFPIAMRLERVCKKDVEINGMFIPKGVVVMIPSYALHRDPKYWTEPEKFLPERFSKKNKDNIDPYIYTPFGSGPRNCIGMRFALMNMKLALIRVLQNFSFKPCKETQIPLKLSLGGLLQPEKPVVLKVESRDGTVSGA
T2 sequence (Q04912 25-304 limits assumed): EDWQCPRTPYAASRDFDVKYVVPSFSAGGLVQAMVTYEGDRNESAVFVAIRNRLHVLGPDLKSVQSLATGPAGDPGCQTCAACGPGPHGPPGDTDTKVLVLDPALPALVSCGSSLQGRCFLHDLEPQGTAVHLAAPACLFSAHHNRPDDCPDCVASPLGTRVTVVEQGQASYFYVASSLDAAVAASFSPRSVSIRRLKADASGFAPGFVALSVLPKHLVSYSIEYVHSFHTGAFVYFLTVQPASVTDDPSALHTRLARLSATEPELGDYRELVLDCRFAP
T2 sequence (Q04912 310-1400 limits assumed): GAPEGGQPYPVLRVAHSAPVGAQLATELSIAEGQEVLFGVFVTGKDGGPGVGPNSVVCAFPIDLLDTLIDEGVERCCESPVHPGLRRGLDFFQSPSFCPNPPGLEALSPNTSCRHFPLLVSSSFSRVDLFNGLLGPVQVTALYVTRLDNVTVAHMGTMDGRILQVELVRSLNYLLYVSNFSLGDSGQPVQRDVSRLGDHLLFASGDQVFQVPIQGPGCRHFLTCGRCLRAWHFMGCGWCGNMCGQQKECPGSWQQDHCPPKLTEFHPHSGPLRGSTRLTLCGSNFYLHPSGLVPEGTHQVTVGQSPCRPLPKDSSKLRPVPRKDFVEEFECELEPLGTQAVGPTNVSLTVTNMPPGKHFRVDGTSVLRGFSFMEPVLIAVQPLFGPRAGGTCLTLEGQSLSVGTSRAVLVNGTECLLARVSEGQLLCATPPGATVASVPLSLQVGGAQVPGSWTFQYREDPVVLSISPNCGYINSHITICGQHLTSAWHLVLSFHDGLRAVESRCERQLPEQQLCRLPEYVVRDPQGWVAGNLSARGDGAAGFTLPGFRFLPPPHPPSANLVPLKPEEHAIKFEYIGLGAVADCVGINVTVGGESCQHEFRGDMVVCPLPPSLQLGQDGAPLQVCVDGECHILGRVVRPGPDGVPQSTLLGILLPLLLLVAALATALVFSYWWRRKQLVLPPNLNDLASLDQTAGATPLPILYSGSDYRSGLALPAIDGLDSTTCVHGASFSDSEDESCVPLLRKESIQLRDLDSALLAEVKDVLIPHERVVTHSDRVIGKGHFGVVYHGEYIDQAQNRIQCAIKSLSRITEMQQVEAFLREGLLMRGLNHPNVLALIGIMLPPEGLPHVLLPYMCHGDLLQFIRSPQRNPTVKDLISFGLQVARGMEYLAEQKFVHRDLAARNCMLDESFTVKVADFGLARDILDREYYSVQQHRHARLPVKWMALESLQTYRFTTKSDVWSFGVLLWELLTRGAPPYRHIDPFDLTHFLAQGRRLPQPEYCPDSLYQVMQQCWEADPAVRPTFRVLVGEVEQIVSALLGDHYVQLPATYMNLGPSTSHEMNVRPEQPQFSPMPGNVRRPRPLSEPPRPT
Fibroblast growth factor receptor 3 (Homo sapiens), sequence (P22607 23-806 limits assumed): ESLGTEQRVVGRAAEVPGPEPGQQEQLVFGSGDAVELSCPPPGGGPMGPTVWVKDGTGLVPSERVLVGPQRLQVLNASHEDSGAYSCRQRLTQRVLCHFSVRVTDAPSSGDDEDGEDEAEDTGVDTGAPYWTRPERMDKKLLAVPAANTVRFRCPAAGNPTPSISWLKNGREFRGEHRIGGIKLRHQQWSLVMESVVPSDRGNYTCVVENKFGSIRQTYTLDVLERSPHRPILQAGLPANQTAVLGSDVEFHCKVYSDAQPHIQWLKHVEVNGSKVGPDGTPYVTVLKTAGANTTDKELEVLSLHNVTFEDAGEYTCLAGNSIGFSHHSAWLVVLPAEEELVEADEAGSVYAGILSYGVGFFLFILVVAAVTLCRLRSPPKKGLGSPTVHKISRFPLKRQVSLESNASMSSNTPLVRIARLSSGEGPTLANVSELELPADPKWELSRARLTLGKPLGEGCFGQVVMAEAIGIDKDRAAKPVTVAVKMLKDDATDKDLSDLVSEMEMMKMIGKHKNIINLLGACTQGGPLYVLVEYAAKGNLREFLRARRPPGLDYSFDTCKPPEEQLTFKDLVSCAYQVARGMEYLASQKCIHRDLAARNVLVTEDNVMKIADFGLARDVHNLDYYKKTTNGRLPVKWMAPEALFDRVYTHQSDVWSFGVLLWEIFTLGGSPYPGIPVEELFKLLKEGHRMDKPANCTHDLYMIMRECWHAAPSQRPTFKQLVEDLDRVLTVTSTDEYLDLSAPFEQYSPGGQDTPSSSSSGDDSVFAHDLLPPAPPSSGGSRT
Cytochrome P450 2C9, sequence (P11712 whole entry): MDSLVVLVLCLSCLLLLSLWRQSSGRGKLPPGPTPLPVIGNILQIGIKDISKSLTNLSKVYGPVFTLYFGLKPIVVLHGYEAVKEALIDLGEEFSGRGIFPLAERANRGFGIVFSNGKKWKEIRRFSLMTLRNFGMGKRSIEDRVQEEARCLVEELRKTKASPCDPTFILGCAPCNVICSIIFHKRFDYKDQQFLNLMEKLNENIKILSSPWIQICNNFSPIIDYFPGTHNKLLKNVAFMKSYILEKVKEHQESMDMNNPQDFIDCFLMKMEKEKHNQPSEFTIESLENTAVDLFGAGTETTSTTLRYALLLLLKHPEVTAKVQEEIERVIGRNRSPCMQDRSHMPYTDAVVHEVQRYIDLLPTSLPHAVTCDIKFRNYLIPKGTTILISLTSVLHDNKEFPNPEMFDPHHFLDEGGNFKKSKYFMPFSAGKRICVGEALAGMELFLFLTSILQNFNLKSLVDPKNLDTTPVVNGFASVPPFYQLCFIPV
Vascular endothelial growth factor receptor 3 (Homo sapiens), sequence (P35916 whole entry): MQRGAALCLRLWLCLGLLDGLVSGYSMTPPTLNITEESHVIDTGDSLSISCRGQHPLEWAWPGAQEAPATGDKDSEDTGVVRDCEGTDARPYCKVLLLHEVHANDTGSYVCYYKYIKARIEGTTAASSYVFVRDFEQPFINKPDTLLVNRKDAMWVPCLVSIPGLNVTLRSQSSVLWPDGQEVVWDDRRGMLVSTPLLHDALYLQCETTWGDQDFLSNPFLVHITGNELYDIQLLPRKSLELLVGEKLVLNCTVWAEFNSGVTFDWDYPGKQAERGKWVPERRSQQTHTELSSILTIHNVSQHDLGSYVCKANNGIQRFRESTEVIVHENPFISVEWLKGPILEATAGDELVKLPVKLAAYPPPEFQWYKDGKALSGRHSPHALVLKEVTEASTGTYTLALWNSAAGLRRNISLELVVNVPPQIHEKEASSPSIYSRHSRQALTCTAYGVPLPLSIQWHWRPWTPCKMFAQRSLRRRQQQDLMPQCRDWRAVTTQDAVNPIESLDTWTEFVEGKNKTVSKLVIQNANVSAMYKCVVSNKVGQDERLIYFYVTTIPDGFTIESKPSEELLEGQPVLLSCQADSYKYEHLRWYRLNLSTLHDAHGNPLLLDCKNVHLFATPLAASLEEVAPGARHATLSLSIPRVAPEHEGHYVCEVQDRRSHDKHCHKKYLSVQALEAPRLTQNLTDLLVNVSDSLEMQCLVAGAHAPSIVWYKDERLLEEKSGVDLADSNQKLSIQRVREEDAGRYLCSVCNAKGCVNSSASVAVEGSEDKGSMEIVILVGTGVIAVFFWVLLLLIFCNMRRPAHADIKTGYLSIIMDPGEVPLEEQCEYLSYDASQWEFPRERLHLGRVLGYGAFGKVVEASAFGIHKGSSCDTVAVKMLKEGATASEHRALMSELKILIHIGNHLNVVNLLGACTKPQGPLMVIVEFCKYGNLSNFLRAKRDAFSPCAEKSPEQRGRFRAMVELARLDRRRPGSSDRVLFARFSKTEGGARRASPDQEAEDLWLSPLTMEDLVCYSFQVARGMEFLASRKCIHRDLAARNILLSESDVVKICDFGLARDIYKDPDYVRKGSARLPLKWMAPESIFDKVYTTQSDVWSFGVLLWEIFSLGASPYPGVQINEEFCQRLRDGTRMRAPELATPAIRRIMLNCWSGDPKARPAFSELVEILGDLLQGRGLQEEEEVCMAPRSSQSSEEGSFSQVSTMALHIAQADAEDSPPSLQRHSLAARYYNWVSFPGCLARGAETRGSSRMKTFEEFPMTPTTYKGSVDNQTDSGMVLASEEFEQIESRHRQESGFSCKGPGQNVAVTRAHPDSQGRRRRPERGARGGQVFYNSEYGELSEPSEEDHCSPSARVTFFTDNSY
Cytochrome P450 2D6, sequence (P10635 whole entry): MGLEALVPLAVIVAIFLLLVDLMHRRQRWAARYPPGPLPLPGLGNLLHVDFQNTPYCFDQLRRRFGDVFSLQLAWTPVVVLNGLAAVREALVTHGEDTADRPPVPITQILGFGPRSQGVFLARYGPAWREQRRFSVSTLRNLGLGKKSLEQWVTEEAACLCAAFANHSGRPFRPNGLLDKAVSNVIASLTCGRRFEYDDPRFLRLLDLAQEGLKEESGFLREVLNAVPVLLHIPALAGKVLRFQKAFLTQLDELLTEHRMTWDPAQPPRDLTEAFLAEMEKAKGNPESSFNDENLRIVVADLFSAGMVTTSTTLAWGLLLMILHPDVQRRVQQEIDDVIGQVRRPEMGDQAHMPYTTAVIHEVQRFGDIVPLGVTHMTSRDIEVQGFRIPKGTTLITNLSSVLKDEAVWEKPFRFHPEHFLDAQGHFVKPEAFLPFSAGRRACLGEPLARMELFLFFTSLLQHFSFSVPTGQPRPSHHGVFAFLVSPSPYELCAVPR
Cytochrome P450 3A4, sequence (P08684 whole entry): as the sequence (P08684 whole entry) above

SMILES: Cn1cc(-c2cnc3ccc4ccc(CS(=O)(=O)NCc5cccnn5)cc4c(=O)c3c2)cn1
inhibition at 30 min, 10 µM (CYP3A4 [1]): 14%
inhibition at 10 µM (CYP3A4 [2]): 23%

SMILES: Cn1cc(-c2cnc3ccc4ccc(CS(=O)(=O)NCCc5ccccn5)cc4c(=O)c3c2)cn1
inhibition at 30 min, 10 µM (CYP3A4 [1]): 9%
inhibition at 10 µM (CYP3A4 [2]): 14%

SMILES: Cn1cc(-c2cnc3ccc4ccc(CS(=O)(=O)NCc5ccncc5)cc4c(=O)c3c2)cn1
inhibition at 10 µM (CYP3A4 [2]): 97%

SMILES: Cn1cc(-c2cnc3ccc4ccc(CS(=O)(=O)NCc5cnsc5)cc4c(=O)c3c2)cn1
inhibition at 30 min, 10 µM (CYP3A4 [1]): 13%
inhibition at 10 µM (CYP3A4 [2]): 67%

SMILES: Cn1cc(-c2cnc3ccc4ccc(CS(=O)(=O)Nc5ccccc5)cc4c(=O)c3c2)cn1
inhibition at 30 min, 10 µM (CYP3A4 [1]): 50%
inhibition at 10 µM (CYP3A4 [2]): 28%

SMILES: Cn1cc(-c2cnc3ccc4ccc(CS(=O)(=O)NCc5ccccn5)cc4c(=O)c3c2)cn1 [MK-8033]
half-life [3]: 3.1 h
inhibition at 30 min, 10 µM (CYP3A4 [1]): 16%
Vd [4]: 0.4 L/kg
inhibition [5]: > 90%
IC50 [6]: 7 nM
IC50 (Mus musculus [7]): 1700 nM
clearance [8]: 3.1 mL/min/kg
IC50 (Cytochrome P450 2C9): 14700 nM
inhibition in vivo at 3 mg/kg [9]: 22%
bioavailability [10]: 33%
TGI (GTL 16 [11]): Active
clearance [12]: 20 mL/min/kg
Vd [13]: 0.7 L/kg
IC50 (Cytochrome P450 2D6): 46200 nM
inhibition [14]: 60%
bioavailability [15]: 35%
Activity (Mus musculus [16]): Non-toxic
TGI (GTL 16 [17]): Dose-dependent effect
IC50 (Mus musculus [18]): 1300 nM
inhibition (Mus musculus [19]): Active
inhibition in vivo at 10 mg/kg [20]: 18%
inhibition in vivo at 100 mg/kg [21]: 86%
inhibition [22]: 60%
inhibition [23]: > 90%
inhibition in vivo at 30 mg/kg [24]: 57%
inhibition at 10 µM (CYP3A4 [2]): 31%
inhibition [25]: 60%
half-life [26]: 0.8 h
inhibition [27]: 60%
TDI (Cytochrome P450 3A4): Not Active

The remaining lines, values ahead:

inhibition at 30 min, 10 µM (CYP3A4 [1]): 35%
inhibition at 10 µM (CYP3A4 [2]): 0%
SMILES: CNS(=O)(=O)Cc1ccc2ccc3ncc(-c4cnn(C)c4)cc3c(=O)c2c1

inhibition at 30 min, 10 µM (CYP3A4 [1]): 26%
inhibition at 10 µM (CYP3A4 [2]): 0%
SMILES: Cn1cc(-c2cnc3ccc4ccc(CS(N)(=O)=O)cc4c(=O)c3c2)cn1

inhibition at 30 min, 10 µM (CYP3A4 [1]): 15%
inhibition at 10 µM (CYP3A4 [2]): 21%
SMILES: CCCNS(=O)(=O)Cc1ccc2ccc3ncc(-c4cnn(C)c4)cc3c(=O)c2c1

inhibition at 30 min, 10 µM (CYP3A4 [1]): 30%
inhibition at 10 µM (CYP3A4 [2]): 30%
SMILES: Cn1cc(-c2cnc3ccc4ccc(CS(=O)(=O)N[C@@H]5CCCC[C@H]5N)cc4c(=O)c3c2)cn1

inhibition at 30 min, 10 µM (CYP3A4 [1]): 20%
inhibition at 10 µM (CYP3A4 [2]): 27%
SMILES: Cn1cc(-c2cnc3ccc4ccc(CS(=O)(=O)N[C@@H]5CCCC[C@@H]5N)cc4c(=O)c3c2)cn1
